Measurements reported in ChEMBL document CHEMBL5661979, “Pharmacological inhibition of BMK1 suppresses tumor growth through promyelocytic leukemia protein” (Cancer Cell, 2010).

What was measured:
[1] = target: Serine/threonine-protein kinase TAO2 (Homo sapiens, UniProt Q9UL54); experiment: Inhibition of TAO2 in human HeLa cells lysate pre incubated for 15 mins followed by ATP acyl phosphate probe addition and measured after 10 mins by LC-MS/MS analysis; assay type: subcellular
[2] = Inhibition of PKD1/2 in human HeLa cells lysate at 10 uM pre incubated for 15 mins followed by ATP acyl phosphate probe addition and measured after 10 mins by LC-MS/MS analysis relative to control; settings: 25 min, condition cancer
[3] = target: Ribosomal protein S6 kinase alpha-1 (Homo sapiens, UniProt Q15418); experiment: Inhibition of RSK1 domain 2 K2 site in human HeLa cells lysate at 50 uM pre incubated for 15 mins followed by ADP acyl phosphate probe addition and measured after 10 mins by LC-MS/MS analysis relative to control; assay type: subcellular; settings: time 25.0 min
[4] = target: T1, Cyclin-dependent kinase 2 (Homo sapiens, UniProt P24941); experiment: Inhibition of CDK2 K2 site in human HeLa cells lysate pre incubated for 15 mins followed by ADP acyl phosphate probe addition and measured after 10 mins by LC-MS/MS analysis; assay type: subcellular
Method in brief: (§1)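 KiNativ profiling in HeLa lysate (5 mg/mL total protein). Lysate incubated 15 min with inhibitor at 50, 10, 2, 0.8 or 0 μM. ATP or ADP acylphosphate probe then added (5 μM final) and reacted 10 min. Reaction stopped with urea and analysed by targeted MS, using up to four fragment ions per kinase peptide-probe conjugate. % inhibition taken against untreated lysate. Run in duplicate.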

[5] = target: T2, Serine/threonine-protein kinase 3 (Homo sapiens) (UniProt Q13188); experiment: Inhibition of MST2 in human HeLa cells lysate at 50 uM pre incubated for 15 mins followed by ADP acyl phosphate probe addition and measured after 10 mins by LC-MS/MS analysis relative to control; assay type: subcellular; settings: time 25.0 min
T2 sequence (whole entry): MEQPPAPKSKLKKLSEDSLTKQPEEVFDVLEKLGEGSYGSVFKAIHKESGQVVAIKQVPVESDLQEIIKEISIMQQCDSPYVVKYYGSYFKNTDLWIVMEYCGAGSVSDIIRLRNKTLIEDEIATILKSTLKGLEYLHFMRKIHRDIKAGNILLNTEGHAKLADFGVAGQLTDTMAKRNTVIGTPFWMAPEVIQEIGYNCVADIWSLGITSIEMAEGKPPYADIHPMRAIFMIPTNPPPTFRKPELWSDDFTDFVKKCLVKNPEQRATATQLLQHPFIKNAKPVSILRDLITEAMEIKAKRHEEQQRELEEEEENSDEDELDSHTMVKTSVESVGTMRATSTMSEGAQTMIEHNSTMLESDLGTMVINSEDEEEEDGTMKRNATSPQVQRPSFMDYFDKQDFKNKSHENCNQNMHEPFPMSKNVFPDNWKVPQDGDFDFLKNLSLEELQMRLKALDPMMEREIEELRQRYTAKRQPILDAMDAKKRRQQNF

[6] = target: T1, Cyclin-dependent kinase 2; experiment: Inhibition of CDK2 K1 site in human HeLa cells lysate pre incubated for 15 mins followed by ATP acyl phosphate probe addition and measured after 10 mins by LC-MS/MS analysis; assay type: subcellular; method in brief: as §1
[7] = target: Cyclin-dependent kinase 16 (Homo sapiens, UniProt Q00536); experiment: Inhibition of PCTAIRE1 in human HeLa cells lysate at 2 uM pre incubated for 15 mins followed by ADP acyl phosphate probe addition and measured after 10 mins by LC-MS/MS analysis relative to control; assay type: subcellular; settings: time 25.0 min
[8] = target: Serine/threonine-protein kinase Nek7 (Homo sapiens, UniProt Q8TDX7); experiment: Inhibition of NEK7 in human HeLa cells lysate at 2 uM pre incubated for 15 mins followed by ADP acyl phosphate probe addition and measured after 10 mins by LC-MS/MS analysis relative to control; assay type: subcellular; settings: time 25.0 min
[9] = target: Tyrosine-protein kinase JAK1 (Homo sapiens, UniProt P23458); experiment: Inhibition of JAK1 domain 2 in human HeLa cells lysate pre incubated for 15 mins followed by ATP acyl phosphate probe addition and measured after 10 mins by LC-MS/MS analysis; assay type: subcellular
[10] = target: Calcium/calmodulin-dependent protein kinase type II subunit delta (Homo sapiens, UniProt Q13557); experiment: Inhibition of CamK2d in human HeLa cells lysate at 50 uM pre incubated for 15 mins followed by ADP acyl phosphate probe addition and measured after 10 mins by LC-MS/MS analysis relative to control; assay type: subcellular; settings: time 25.0 min
[11] = target: T3, Scaffold protein ILK (Homo sapiens) (UniProt Q13418); experiment: Inhibition of ILK in human HeLa cells lysate at 10 uM pre incubated for 15 mins followed by ATP acyl phosphate probe addition and measured after 10 mins by LC-MS/MS analysis relative to control; assay type: subcellular; settings: time 25.0 min
T3 sequence (whole entry): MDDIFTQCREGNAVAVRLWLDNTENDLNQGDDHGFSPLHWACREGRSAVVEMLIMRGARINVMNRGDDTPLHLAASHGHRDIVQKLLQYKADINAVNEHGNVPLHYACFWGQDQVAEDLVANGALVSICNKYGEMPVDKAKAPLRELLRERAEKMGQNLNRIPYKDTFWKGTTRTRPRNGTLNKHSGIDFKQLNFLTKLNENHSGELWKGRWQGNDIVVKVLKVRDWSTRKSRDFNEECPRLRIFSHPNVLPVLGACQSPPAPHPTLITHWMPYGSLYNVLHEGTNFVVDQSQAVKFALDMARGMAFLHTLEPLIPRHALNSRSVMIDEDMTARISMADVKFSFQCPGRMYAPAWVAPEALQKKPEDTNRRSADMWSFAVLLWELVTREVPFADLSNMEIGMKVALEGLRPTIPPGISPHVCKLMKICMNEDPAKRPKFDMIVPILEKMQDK

[12] = target: Calcium/calmodulin-dependent protein kinase type 1D (Homo sapiens, UniProt Q8IU85); experiment: Inhibition of CAMK1d in human HeLa cells lysate at 10 uM pre incubated for 15 mins followed by ATP acyl phosphate probe addition and measured after 10 mins by LC-MS/MS analysis relative to control; assay type: subcellular; settings: time 25.0 min
Method in brief: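 KiNativ-type profiling in HeLa lysate (5 mg/mL total protein). Lysate preincubated 15 min with inhibitor at 50, 10, 2, 0.8 or 0 μM, then ATP or ADP acylphosphate probe added (5 μM final) for 10 min. Reaction stopped with urea and analysed by targeted MS, using up to four fragment ions per kinase peptide-probe conjugate. % inhibition calculated against untreated lysate. Duplicate reactions.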

Chain of Serine/threonine-protein kinase TAO2 (Q9UL54 whole entry): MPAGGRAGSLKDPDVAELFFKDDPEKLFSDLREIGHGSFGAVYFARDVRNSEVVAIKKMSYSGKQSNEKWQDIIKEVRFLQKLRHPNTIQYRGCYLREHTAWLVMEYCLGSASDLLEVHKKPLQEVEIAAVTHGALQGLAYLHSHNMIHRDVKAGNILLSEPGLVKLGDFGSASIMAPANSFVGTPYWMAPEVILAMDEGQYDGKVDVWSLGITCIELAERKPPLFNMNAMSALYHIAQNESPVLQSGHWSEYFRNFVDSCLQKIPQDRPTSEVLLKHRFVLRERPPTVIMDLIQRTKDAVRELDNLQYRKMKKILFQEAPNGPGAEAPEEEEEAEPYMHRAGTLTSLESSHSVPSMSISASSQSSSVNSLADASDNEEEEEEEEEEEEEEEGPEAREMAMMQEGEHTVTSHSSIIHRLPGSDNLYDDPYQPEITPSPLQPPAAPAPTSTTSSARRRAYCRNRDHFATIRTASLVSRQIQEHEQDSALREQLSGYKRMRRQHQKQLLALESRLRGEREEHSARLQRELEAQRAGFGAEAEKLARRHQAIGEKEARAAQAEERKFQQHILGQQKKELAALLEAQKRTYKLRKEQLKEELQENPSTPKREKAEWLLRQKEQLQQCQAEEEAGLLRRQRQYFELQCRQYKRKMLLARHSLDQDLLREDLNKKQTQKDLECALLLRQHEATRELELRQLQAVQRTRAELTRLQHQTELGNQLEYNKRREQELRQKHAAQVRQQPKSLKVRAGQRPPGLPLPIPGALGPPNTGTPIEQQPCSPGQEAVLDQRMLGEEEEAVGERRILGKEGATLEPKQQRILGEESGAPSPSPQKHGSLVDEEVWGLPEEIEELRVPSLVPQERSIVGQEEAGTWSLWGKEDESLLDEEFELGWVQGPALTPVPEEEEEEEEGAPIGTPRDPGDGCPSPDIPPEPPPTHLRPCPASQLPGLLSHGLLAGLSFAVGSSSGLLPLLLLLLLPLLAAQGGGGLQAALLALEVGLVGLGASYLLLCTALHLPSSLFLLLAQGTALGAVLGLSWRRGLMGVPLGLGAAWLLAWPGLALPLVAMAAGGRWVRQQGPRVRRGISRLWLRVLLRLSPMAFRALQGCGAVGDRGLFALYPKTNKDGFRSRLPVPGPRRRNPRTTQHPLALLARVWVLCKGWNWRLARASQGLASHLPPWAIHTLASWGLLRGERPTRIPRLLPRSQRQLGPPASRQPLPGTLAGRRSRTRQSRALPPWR
Chain of Calcium/calmodulin-dependent protein kinase type 1D (Q8IU85 whole entry, looked up, the tested form may be a part): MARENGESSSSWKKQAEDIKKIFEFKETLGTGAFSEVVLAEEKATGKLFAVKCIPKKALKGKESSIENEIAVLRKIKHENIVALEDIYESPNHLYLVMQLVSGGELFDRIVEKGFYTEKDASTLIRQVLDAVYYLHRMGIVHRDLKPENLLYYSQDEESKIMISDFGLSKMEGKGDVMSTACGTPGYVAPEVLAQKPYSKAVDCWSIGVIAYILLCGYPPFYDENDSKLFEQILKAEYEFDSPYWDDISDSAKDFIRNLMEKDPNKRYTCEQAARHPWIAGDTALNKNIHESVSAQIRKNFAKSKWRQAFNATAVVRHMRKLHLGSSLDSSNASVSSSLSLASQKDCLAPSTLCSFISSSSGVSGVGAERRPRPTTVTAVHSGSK
Chain of Tyrosine-protein kinase JAK1 (P23458 whole entry, the tested form may be a part): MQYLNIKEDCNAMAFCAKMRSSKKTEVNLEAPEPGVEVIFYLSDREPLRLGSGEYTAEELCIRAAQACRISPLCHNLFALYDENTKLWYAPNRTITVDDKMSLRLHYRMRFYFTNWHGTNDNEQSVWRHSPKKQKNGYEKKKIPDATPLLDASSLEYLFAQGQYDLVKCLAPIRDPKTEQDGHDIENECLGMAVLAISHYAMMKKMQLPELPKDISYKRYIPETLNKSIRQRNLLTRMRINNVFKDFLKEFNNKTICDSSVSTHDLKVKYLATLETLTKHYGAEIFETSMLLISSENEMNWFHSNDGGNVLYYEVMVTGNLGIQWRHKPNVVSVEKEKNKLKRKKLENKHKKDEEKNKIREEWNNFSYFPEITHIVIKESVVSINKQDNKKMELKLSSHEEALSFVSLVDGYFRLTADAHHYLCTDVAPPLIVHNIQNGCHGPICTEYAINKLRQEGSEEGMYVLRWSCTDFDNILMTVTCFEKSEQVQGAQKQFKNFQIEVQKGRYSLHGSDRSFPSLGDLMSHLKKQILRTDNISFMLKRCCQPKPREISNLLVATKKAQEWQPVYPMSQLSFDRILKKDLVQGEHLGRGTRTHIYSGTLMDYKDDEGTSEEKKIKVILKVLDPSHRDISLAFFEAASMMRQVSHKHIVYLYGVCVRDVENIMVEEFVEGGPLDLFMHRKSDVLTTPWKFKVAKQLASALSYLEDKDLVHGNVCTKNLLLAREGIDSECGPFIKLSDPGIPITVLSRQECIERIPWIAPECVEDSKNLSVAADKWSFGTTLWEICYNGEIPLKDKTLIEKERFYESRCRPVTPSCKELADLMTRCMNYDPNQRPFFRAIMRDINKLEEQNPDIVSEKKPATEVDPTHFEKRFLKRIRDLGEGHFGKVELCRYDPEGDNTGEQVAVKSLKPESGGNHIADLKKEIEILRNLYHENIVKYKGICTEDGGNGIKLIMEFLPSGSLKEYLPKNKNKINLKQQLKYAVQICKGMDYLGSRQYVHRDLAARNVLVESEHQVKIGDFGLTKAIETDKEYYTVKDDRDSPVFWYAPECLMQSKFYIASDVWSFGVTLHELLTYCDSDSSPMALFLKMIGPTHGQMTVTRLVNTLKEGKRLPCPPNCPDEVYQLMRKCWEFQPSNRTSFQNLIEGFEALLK
Chain of Ribosomal protein S6 kinase alpha-1 (Q15418 whole entry, the tested form may be a part): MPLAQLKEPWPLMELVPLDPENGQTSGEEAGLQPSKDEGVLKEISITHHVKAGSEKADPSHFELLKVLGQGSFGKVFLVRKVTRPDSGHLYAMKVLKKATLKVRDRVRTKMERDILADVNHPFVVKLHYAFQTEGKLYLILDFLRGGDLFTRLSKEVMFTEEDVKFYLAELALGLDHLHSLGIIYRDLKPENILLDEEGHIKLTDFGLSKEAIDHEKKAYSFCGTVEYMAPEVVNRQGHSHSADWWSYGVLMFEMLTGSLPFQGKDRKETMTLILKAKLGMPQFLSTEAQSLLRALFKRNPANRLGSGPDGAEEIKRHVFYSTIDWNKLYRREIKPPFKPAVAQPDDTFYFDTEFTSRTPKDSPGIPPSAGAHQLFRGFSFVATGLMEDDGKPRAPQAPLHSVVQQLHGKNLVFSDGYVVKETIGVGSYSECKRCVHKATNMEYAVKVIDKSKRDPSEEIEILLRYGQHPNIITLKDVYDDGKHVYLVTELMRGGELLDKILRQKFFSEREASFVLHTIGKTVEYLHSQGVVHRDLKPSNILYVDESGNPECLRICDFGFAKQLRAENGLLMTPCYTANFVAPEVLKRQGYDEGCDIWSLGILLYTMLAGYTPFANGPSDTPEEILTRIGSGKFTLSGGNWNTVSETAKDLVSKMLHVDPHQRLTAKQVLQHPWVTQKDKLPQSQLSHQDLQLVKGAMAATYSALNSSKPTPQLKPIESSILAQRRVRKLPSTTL
Chain of Serine/threonine-protein kinase Nek7 (Q8TDX7 whole entry, looked up, the tested form may be a part): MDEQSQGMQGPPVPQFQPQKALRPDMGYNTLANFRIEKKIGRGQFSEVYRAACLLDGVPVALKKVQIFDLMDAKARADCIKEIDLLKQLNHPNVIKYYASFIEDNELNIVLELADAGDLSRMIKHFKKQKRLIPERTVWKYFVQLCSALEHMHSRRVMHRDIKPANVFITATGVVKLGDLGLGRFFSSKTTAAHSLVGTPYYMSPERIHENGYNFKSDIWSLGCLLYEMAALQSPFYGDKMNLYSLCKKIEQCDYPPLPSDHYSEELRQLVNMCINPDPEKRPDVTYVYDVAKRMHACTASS
Chain of Cyclin-dependent kinase 16 (Q00536 whole entry): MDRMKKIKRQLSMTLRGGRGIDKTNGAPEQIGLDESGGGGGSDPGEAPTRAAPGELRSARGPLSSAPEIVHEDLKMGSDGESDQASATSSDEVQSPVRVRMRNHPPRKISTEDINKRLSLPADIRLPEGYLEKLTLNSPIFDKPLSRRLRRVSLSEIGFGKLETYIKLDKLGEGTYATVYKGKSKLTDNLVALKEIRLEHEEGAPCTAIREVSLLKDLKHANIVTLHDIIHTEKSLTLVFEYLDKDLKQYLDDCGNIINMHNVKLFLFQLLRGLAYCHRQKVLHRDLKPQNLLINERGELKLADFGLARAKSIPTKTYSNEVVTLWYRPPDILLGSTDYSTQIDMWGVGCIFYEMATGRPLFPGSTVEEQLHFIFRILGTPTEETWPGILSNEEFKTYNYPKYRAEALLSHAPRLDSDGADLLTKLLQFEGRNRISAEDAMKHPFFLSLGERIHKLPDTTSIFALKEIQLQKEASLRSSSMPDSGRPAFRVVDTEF
Chain of Calcium/calmodulin-dependent protein kinase type II subunit delta (Q13557 whole entry): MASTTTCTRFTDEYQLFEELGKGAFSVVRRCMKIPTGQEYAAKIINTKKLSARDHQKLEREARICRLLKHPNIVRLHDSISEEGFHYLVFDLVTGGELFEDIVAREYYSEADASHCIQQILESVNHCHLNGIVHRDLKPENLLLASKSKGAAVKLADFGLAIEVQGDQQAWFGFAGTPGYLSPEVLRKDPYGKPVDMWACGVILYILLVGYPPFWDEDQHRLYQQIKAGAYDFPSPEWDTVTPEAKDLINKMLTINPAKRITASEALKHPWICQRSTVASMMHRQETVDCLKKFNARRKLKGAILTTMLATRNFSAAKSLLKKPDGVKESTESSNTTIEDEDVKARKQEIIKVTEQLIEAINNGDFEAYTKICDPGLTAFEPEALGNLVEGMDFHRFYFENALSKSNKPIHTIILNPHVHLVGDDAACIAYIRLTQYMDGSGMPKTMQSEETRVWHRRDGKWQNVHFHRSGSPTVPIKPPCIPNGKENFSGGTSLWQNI

Compound `CCOc1cc(N2CCC(O)CC2)ccc1Nc1ncc2c(n1)N(C)c1ccccc1C(=O)N2C` has an IC50 [1] of over 50 µM, an inhibition at 10 µM [2] of -23% and an inhibition [3] of 65.6%. It also gave an IC50 [4] of over 50 µM, an inhibition [5] of 7.2% and an IC50 [6] of over 50 µM. It also gave an inhibition [7] of 17.5%, an inhibition [8] of 14.2% and an IC50 [9] of over 50 µM. For the same compound, the inhibition [10] was 10.3%, the inhibition [11] was 13.3% and the inhibition [12] was -7.6%.
